Measurements as given in ChEMBL document CHEMBL4354800, “Amphiphilic nebramine-based hybrids Rescue legacy antibiotics from intrinsic resistance in multidrug-resistant Gram-negative bacilli” (Eur J Med Chem, 2019).

How the values were obtained:
Assay type in all cases: functional
Pseudomonas aeruginosa [1] = experiment: Potentiation of moxifloxacin-induced antibacterial activity against MDR/XDR Pseudomonas aeruginosa isolate PA260-97103 harboring GyrA T83I mutant assessed as fold reduction in moxifloxacin MIC at 9 uM incubated for 18 hrs by broth microdilution method
Summary of the method: (§1)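 CLSI broth microdilution. Overnight cultures were set to 0.5 McFarland in saline, diluted 1:50 in Mueller-Hinton broth to a final 5 × 10^5 CFU/mL, and incubated 18 h at 37 °C against 2-fold antibiotic dilutions. A fixed adjuvant level was present throughout. MIC = lowest concentration with no visible turbidity, confirmed at 590 nm. Potentiation = fold drop in antibiotic MIC versus antibiotic alone.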

Pseudomonas aeruginosa [2] = experiment: Potentiation of minocycline-induced antibacterial activity against MDR/XDR Pseudomonas aeruginosa isolate 101243 devoid of GyrA T83I mutant assessed as fold reduction in minocycline MIC at 9 uM incubated for 18 hrs by broth microdilution method
Pseudomonas aeruginosa [3] = experiment: Antimicrobial activity against XDR Pseudomonas aeruginosa isolate PA264 infected in Galleria mellonella larvae assessed as survival rate at 25 mg/kg co-administered with 25 mg/kg rifampicin at 2 hrs post-inoculation measured after 24 hrs relative to control
Summary of the method: (§2)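 G. mellonella larvae were injected with ~5 CFU of P. aeruginosa PA264 (10 µL of 5 × 10^2 CFU/mL in PBS) and held 2 h at 37 °C. A single 10 µL injection followed: monotherapy or rifampicin + compound (25+25, 50+50 or 75+75 mg/kg), with PBS as control. Larvae kept at 37 °C were scored every 6 h to 24 h; dead = no response to touch. n = 30 (two runs of 15); Kaplan-Meier.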

Pseudomonas aeruginosa [4] = experiment: Antimicrobial activity against XDR Pseudomonas aeruginosa isolate PA264 infected in Galleria mellonella larvae assessed as survival rate at 75 mg/kg co-administered with 75 mg/kg rifampicin at 2 hrs post-inoculation measured after 18 hrs relative to control; summary of the method: as §2
Klebsiella pneumoniae [5] = experiment: Potentiation of rifampicin-induced antibacterial activity against Klebsiella pneumoniae 116381 assessed as fold reduction in rifampicin MIC at 4.1 uM incubated for 18 hrs by broth dilution method
Summary of the method: (§3)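 Antibiotic MIC determined by CLSI broth microdilution (MHB, 5 × 10^5 CFU/mL, 18 h, 37 °C), once alone and once with a fixed concentration of the adjuvant. Potentiation is the ratio of the antibiotic MIC alone to its MIC in the presence of the adjuvant.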

Klebsiella pneumoniae [6] = experiment: Synergistic antibacterial activity against Klebsiella pneumoniae 113250 assessed as fractional inhibitory concentration index in presence of rifampicin incubated for 18 hrs by broth dilution method
Summary of the method: (§4)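 Checkerboard titration of the adjuvant against the antibiotic, run under the CLSI microdilution conditions (MHB, 5 × 10^5 CFU/mL, 18 h, 37 °C). Each agent's FIC is its MIC in combination divided by its MIC alone; FICI is the sum of the two FICs. FICI ≤0.5 was read as synergy, >0.5–4.0 as no interaction, and >4.0 as antagonism.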

Klebsiella pneumoniae [7] = experiment: Synergistic antibacterial activity against Klebsiella pneumoniae 113250 assessed as fractional inhibitory concentration index in presence of minocycline incubated for 18 hrs by broth dilution method; summary of the method: as §4
Escherichia coli = experiment: Potentiation of rifampicin-induced antibacterial activity against Escherichia coli 107115 assessed as fold reduction in rifampicin MIC at 4.1 uM incubated for 18 hrs by broth dilution method; summary of the method: as §3
Klebsiella pneumoniae [8] = experiment: Potentiation of minocycline-induced antibacterial activity against Klebsiella pneumoniae 116381 assessed as fold reduction in minocycline MIC at 4.1 uM incubated for 18 hrs by broth dilution method; summary of the method: as §3
Acinetobacter baumannii [9] = experiment: Antimicrobial activity against multidrug-resistant Acinetobacter baumannii AB110193 incubated for 18 hrs by broth dilution method; details: AB110193, 18 h
Summary of the method: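 Broth microdilution per CLSI: overnight cultures set to 0.5 McFarland in saline, diluted 1:50 in Mueller-Hinton broth to a final 5 × 10^5 CFU/mL, added to 2-fold serial dilutions, incubated 18 h at 37 °C; MIC is the lowest concentration without visible turbidity, confirmed at 590 nm.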

Klebsiella pneumoniae [10] = experiment: Synergistic antibacterial activity against Klebsiella pneumoniae 113254 assessed as fractional inhibitory concentration index in presence of minocycline incubated for 18 hrs by broth dilution method; summary of the method: as §4
Acinetobacter baumannii [11] = experiment: Potentiation of rifampicin-induced antibacterial activity against multidrug-resistant Acinetobacter baumannii AB110193 assessed as fold reduction in rifampicin MIC at 4.1 uM incubated for 18 hrs by broth dilution method; summary of the method: as §1
Pseudomonas aeruginosa [12] = experiment: Potentiation of minocycline-induced antibacterial activity against wild type Pseudomonas aeruginosa PAO1 assessed as fold reduction in minocycline MIC at 7.5 uM incubated for 18 hrs by broth microdilution method; summary of the method: as §3
Pseudomonas aeruginosa [13] = experiment: Potentiation of rifampicin-induced antimicrobial activity against MDR/XDR Pseudomonas aeruginosa isolate PA262-101856 harboring GyrA Thr83Ile mutant assessed as rifampicin MIC80 incubated for 18 hrs by broth microdilution method (reference value: 16 microg/ml); details: isolate PA262-101856, 18 h
Pseudomonas aeruginosa [14] = experiment: Potentiation of rifampicin-induced antimicrobial activity against MDR/XDR Pseudomonas aeruginosa isolate 100036 harboring GyrA Thr83Ile mutant assessed as rifampicin MIC80 incubated for 18 hrs by broth microdilution method (reference value: 16 microg/ml); details: isolate 100036, 18 h
Pseudomonas aeruginosa [15] = experiment: Potentiation of minocycline-induced antimicrobial activity against MDR/XDR Pseudomonas aeruginosa isolate 91433 devoid of GyrA Thr83Ile mutant assessed as minocycline MIC80 incubated for 18 hrs by broth microdilution method (reference value: 32 microg/ml); details: isolate 91433, 18 h
Pseudomonas aeruginosa [16] = experiment: Potentiation of rifampicin-induced antibacterial activity against wild type Pseudomonas aeruginosa PAO1 assessed as fold reduction in rifampicin MIC at 7.5 uM incubated for 18 hrs by broth microdilution method; summary of the method: as §1
Pseudomonas aeruginosa [17] = experiment: Potentiation of minocycline-induced antimicrobial activity against MDR/XDR Pseudomonas aeruginosa isolate 100036 harboring GyrA Thr83Ile mutant assessed as minocycline MIC50 incubated for 18 hrs by broth microdilution method (reference value: 16 microg/ml); details: isolate 100036, 18 h
Acinetobacter baumannii [18] = experiment: Potentiation of rifampicin-induced antibacterial activity against multidrug-resistant Acinetobacter baumannii 110193 assessed as fold reduction in rifampicin MIC at 7.5 uM incubated for 18 hrs by broth dilution method; summary of the method: as §1
Enterobacter cloacae = experiment: Potentiation of minocycline-induced antibacterial activity against Enterobacter cloacae 117029 assessed as fold reduction in minocycline MIC at 7.5 uM incubated for 18 hrs by broth dilution method; summary of the method: as §3
Pseudomonas aeruginosa [19] = experiment: Potentiation of minocycline-induced antibacterial activity against MDR/XDR Pseudomonas aeruginosa isolate PA264-104354 harboring GyrA T83I mutant assessed as fold reduction in minocycline MIC at 7.5 uM incubated for 18 hrs by broth microdilution method
Acinetobacter baumannii [20] = experiment: Synergistic antibacterial activity against multidrug-resistant Acinetobacter baumannii AB027 assessed as fractional inhibitory concentration index in presence of rifampicin incubated for 18 hrs by broth dilution method
Pseudomonas aeruginosa [21] = experiment: Potentiation of minocycline-induced antimicrobial activity against MDR/XDR Pseudomonas aeruginosa isolate PA262-101856 harboring GyrA Thr83Ile mutant assessed as minocycline MIC50 incubated for 18 hrs by broth microdilution method (reference value: 16 microg/ml); details: isolate PA262-101856, 18 h

Q: Which results are given for `Cl.Cl.Cl.Cl.Cl.Cl.NC[C@H]1O[C@H](O[C@H]2[C@H](OCCCCCCCCCCN3CCN(Cc4cccc5ccccc45)CC3)[C@@H](O)[C@H](N)C[C@@H]2N)[C@H](N)C[C@@H]1O`?
A: fold change (FC) (Pseudomonas aeruginosa [1]): 128; fold change (FC) (Pseudomonas aeruginosa [2]): 8

Q: What does the source list for `Cl.Cl.Cl.Cl.Cl.NC[C@H]1O[C@H](O[C@H]2[C@H](OCCCCCCCCCCCCN3CCN(c4cc5c(cc4F)c(=O)c(C(=O)O)cn5C4CC4)CC3)[C@@H](O)[C@H](N)C[C@@H]2N)[C@H](N)C[C@@H]1O`?
A: survival at 25 mg/kg (Pseudomonas aeruginosa [3]): 13%; survival at 75 mg/kg (Pseudomonas aeruginosa [4]): 87%; fold change (FC) (Klebsiella pneumoniae [5]): >=128; fractional inhibitory concentration index (FICI) (Klebsiella pneumoniae [6]): 0.039; fractional inhibitory concentration index (FICI) (Klebsiella pneumoniae [7]): 0.504; fold change (FC) (Escherichia coli): >=256; fold change (FC) (Klebsiella pneumoniae [8]): 16; MIC (Acinetobacter baumannii [9]): > 128 µg/mL; fractional inhibitory concentration index (FICI) (Klebsiella pneumoniae [10]): 0.504; fold change (FC) (Acinetobacter baumannii [11]): 64

Q: Which “fold change (FC)” value (Pseudomonas aeruginosa [12]) does the source give for `COc1c(N2C[C@@H]3CCCN(CCCCCCCCCCCCO[C@@H]4[C@@H](O)[C@H](N)C[C@H](N)[C@H]4O[C@H]4O[C@H](CN)[C@@H](O)C[C@H]4N)[C@@H]3C2)c(F)cc2c(=O)c(C(=O)O)cn(C3CC3)c12.Cl.Cl.Cl.Cl.Cl` here?
A: 8

Q: And the MIC80 (Pseudomonas aeruginosa [13])?
A: 0.13 µg/mL

Q: What about the MIC80 (Pseudomonas aeruginosa [14]) of the same compound?
A: 0.13 µg/mL

Q: And the MIC80 (Pseudomonas aeruginosa [15])?
A: 1 µg/mL

Q: And the “fold change (FC)” value (Pseudomonas aeruginosa [16])?
A: >=256

Q: And the MIC50 (Pseudomonas aeruginosa [17])?
A: 0.5 µg/mL

Q: What about the “fold change (FC)” value (Acinetobacter baumannii [18]) of the same compound?
A: 32

Q: And the “fold change (FC)” value (Enterobacter cloacae)?
A: 16

Q: What about the “fold change (FC)” value (Pseudomonas aeruginosa [19]) of the same compound?
A: 64

Q: And the “fractional inhibitory concentration index (FICI)” value (Acinetobacter baumannii [20])?
A: 0.031 - 0.047

Q: And the MIC50 (Pseudomonas aeruginosa [21])?
A: 0.5 µg/mL
